Assay results collected from several papers.
Compare with care: the assays were run in different laboratories.
RET: Proto-oncogene tyrosine-protein kinase receptor Ret (RET, Homo sapiens, UniProt P07949)
Nos2: Nitric oxide synthase, inducible (Nos2, Mus musculus, UniProt P29477)
ASH1L: Histone-lysine N-methyltransferase ASH1L (ASH1L, Homo sapiens, UniProt Q9NR48)
MARK4: MAP/microtubule affinity-regulating kinase 4 (MARK4, Homo sapiens, UniProt Q96L34)
PIP4K2C: Phosphatidylinositol 5-phosphate 4-kinase type-2 gamma (PIP4K2C, Homo sapiens, UniProt Q8TBX8)

SMILES | target | assay | conditions | quantity | result
Cc1ccc(Nc2nc(N3CCN(C(=O)c4ccco4)CC3)nc3[nH]ncc23)cc1 | RET | enzyme activity, inhibitor, radiometric | 10 µM | remaining activity | 99.9%
CC/C(=N\NC(=O)NCc1cccc(O)c1)c1ccc(O)c(C)c1O | Citron Rho-interacting kinase (CIT, Homo sapiens, UniProt O14578) | enzyme activity, inhibitor | 0.1 µM | inhibition | -4.1%
CN(C)C1CCN(CC#Cc2nn(C3CCCC3)c3nc(NCc4ccccc4)ncc23)C1 (centres unmarked) | Tyrosine-protein kinase Lck (LCK, Homo sapiens, UniProt P06239) | enzyme activity, inhibitor, FRET | 10 µM | inhibition | 78%
O=C(Nc1ccc(NC(=O)c2ccoc2)cc1C(F)(F)F)Nc1ccc(NC(=O)c2ccoc2)cc1C(F)(F)F | RET | enzyme activity, inhibitor, radiometric | 10 µM | remaining activity | 101%
Cc1nc(O)nc(O)c1C | Nos2 | enzyme activity, inhibitor | 1 mM | inhibition | > 40%
CCOC(=O)N1CCN(c2nc(Nc3ccc(C)cc3)c3nn[nH]c3n2)CC1 | RET | enzyme activity, inhibitor, radiometric | 10 µM | remaining activity | 154%
C[S+]([O-])c1ccc(-c2nc(-c3ccncc3)c(-c3ccc(F)cc3)[nH]2)cc1 (centres unmarked) | ASH1L | thermal stability, DSF | 10 µM | ΔTm | 0.31 °C
CC(=O)C(Cl)C(C)=O | Nos2 | enzyme activity, inhibitor | 1 mM | inhibition | > 40%
Cc1nn(CC(F)(F)F)cc1Nc1ncc(Br)c(NCc2ccc(S(N)(=O)=O)cc2)n1 | MARK4 | enzyme activity, inhibitor, radiometric | 1 µM | remaining activity | 79%
CO[C@]1(C(=O)N[C@@H](C)c2ccc(-n3cc(F)cn3)nc2)CC[C@H](c2nc(C)cc(Nc3cc(C)[nH]n3)n2)CC1 | RET | thermal stability, DSF | 10 µM | ΔTm | 11.6 °C
C=C(F)[C@@](N)(CCCCN)C(=O)O | Lysine decarboxylase (Hafnia alvei, UniProt P05033) | enzyme activity, inhibitor, absorbance | – | KI (inactivation) | 470 µM
O=C(NCCCNc1nc(Nc2cccc(NC(=O)N3CCCC3)c2)ncc1I)c1cccs1 | MARK4 | enzyme activity, inhibitor, radiometric | 1 µM | remaining activity | 2%
O=c1occcc1O | Nos2 | enzyme activity, inhibitor | 1 mM | inhibition | > 40%
COCC(=O)Nc1cc(C(=O)N(C)CCc2c(C)n[nH]c2C)c2c(c1)ncn2Cc1ccc(F)cc1 | RET | enzyme activity, inhibitor, radiometric | 10 µM | remaining activity | 117%
Nc1ncnc2occ(-c3ccc(NC(=O)Nc4cc(C(F)(F)F)ccc4F)cc3)c12 | PIP4K2C | cell-free assay | 20 µM | remaining signal | 24%
COc1ccc(NC(=O)Nc2cc(C)c3nc(NC(=O)c4ccccc4)sc3c2)c(OC)c1 | RET | enzyme activity, inhibitor, radiometric | 10 µM | remaining activity | 98.8%
COc1cc2ncnc(Nc3ccc(Oc4ccccc4)cc3C)c2cc1OC | Tyrosine-protein kinase JAK2, JH1 (JAK2, Homo sapiens, UniProt O60674) | enzyme activity, inhibitor | 1 µM | inhibition | -6%
Cc1cnc(Nc2ccc(OCCN3CCCC3)cc2)nc1Nc1cccc(S(=O)(=O)NC(C)(C)C)c1 | Bromodomain adjacent to zinc finger domain protein 2A, bromodomain (BAZ2A, Homo sapiens, UniProt Q9UIF9) | thermal stability, DSF | 10 µM | ΔTm | -0.11 °C
O=C(CCCCCCCCc1ccc(O)cc1)c1c(O)cccc1O | Bifunctional epoxide hydrolase 2 (EPHX2, Homo sapiens, UniProt P34913) | enzyme activity, inhibitor, fluorescence | 100 µM | inhibition | 93.5%
Cc1cc2c(cc1N1C(=O)c3cccc4c(Cl)ccc(c34)C1=O)n(C)c(=O)n2C | ASH1L | thermal stability, DSF | 10 µM | ΔTm | 1.2 °C
Oc1ccc(-c2nc(-c3ccncc3)c(-c3ccc(F)cc3)[nH]2)cc1 | ASH1L | thermal stability, DSF | 10 µM | ΔTm | 0.27 °C
COc1ccccc1NC(=O)Nc1ccc2nc(NC(=O)c3ccccc3)sc2c1 | RET | enzyme activity, inhibitor, radiometric | 0.1 µM | remaining activity | 113%
Cn1cncc1C1=CN(c2ncnc3[nH]cnc23)CCS1 | Serine/threonine-protein kinase LATS2 (LATS2, Homo sapiens, UniProt Q9NRM7) | enzyme activity, inhibitor, radiometric | 2 µM | inhibition | 92.9%
CC(=O)c1cccc(NC(=O)Nc2cc3c(cc2Oc2ccccc2)n(C)c(=O)n3C)c1 | RET | enzyme activity, inhibitor, radiometric | 0.1 µM | remaining activity | 104%
Cc1ccc(C(=O)Nc2ccc(CN3CCN(C)CC3)c(C(F)(F)F)c2)cc1C#Cc1cnc2cccnn12 | PIP4K2C | cell-free assay | 23.5 nM | remaining signal | 99%
Cc1nn(C)c2ncc(C(=O)NC(=O)Nc3ccc(F)c(C(F)(F)F)c3)cc12 | C5a anaphylatoxin chemotactic receptor 1 (C5AR1, Homo sapiens, UniProt P21730) | ligand displacement, radioligand | 10 µM | inhibition | < 10%
CC(C)[C@@H]1NC(=O)[C@@H]2CCCN2C(=O)[C@H](Cc2ccccc2)NC(=O)CSC[C@@H](C(=O)N[C@@H](Cc2ccc(O)cc2)C(N)=O)NC(=O)[C@H](Cc2c[nH]c3ccccc23)NC(=O)[C@H](CCCCN)NC(=O)[C@H](Cc2ccccc2)N(C)C(=O)[C@H](Cc2ccccc2)NC1=O | Stimulator of interferon genes protein (STING1, Homo sapiens, UniProt Q86WV6, H232R) | thermal stability, DSF | 200 µM | ΔTm | 5.83 °C
COc1cc(NC(=O)Nc2ccc(C)c(F)c2)cc2sc(NC(=O)c3ccccc3)nc12 | RET | enzyme activity, inhibitor, radiometric | 0.1 µM | remaining activity | 107%
N#Cc1ccc(/C=C/CN(CC[C@H](N)C(=O)O)C[C@H]2O[C@@H](n3cnc4c(N)ncnc43)[C@H](O)[C@@H]2O)cc1 | Phenylethanolamine N-methyltransferase (PNMT, Homo sapiens, UniProt P11086) | enzyme activity, inhibitor | 1 µM | activity vs control | 96%
